Converted amounts (≈) assume the structure as drawn.
Legend:
[1] = tested on: M. tuberculosis H37Rv versus NIH 3T3; assay: Selectivity index; parameters: species or system Mycobacterium tuberculosis; settings: IC50 NIH 3T3 / MIC M. tuberculosis H37Rv
Outline: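 SI = IC50/MIC. MIC against M. tuberculosis H37Rv came from broth microdilution microplate alamar blue assay (MABA), with compounds tested at 100-1.56 μg/ml. […] IC50 was derived by nonlinear regression of % inhibition against log10 concentration.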

Rhodospirillum rubrum = assay: MIC, two-fold serial dilution; format: cell-based; settings: 24 h, read-out: R. ruberum MIC× 10^−3
Vibrio cholerae = assay: MIC, two-fold serial dilution; format: cell-based; settings: 24 h, read-out: V. cholerae MIC× 10^−3
Candida albicans = assay: MIC, two-fold serial dilution; format: cell-based; settings: read-out: C. albicans MIC× 10^−3
Outline: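 Fungal MIC determined by two-fold serial dilution, with clotrimazole as reference standard. Growth was scored visually after 72-96 h incubation. MIC was taken as the lowest concentration with no visible growth.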

Coryne bacterium = assay: Zone of inhibition, disk diffusion; format: cell-based
Bacillus lentus = assay: Zone of inhibition, disk diffusion; format: cell-based
[2] = tested on: M. tuberculosis H37Rv (MTB); assay: Microplate alamar blue assay; format: cell-based, Mycobacterium tuberculosis; settings: MABA, screened at 100-1.56 μg/ml; - indicates no inhibition
Escherichia coli = assay: Zone of inhibition, disk diffusion; format: cell-based; settings: E. coli, 100 μg/disk

O=C1NN=C(N=Cc2ccccc2O)C1=NNn1c(-c2ccccc2)nc2ccccc2c1=O [QSP2, 3-{2-[-3-[-[(2-hydroxyphenyl)methylidene]amino]-5-oxo-4,5-dihydro-1H-pyrazol-4-ylidene]hydrazin-1-yl}-2-phenyl-3,4-dihydroquinazolin-4-one]
Selective Index (SI) (SI=IC50/MIC) [1]: 16.32

O=C1NN=C(N=Cc2ccc(O)c(O)c2)C1=NNn1c(-c2ccccc2)nc2ccccc2c1=O [QSP4, 3-{2-[-3-[-[(3,4-dihydroxyphenyl)methylidene]amino]-5-oxo-4,5-dihydro-1H-pyrazol-4-ylidene] hydrazin-1-yl}-2-phenyl-3,4-dihydroquinazolin-4-one]
MIC (Rhodospirillum rubrum): 26.7 µM (≈ 12.5 µg/mL) | MIC (Vibrio cholerae): 26.7 µM (≈ 12.5 µg/mL) | MIC (Candida albicans): 26.7 µM (≈ 12.5 µg/mL)

CC1=NN(CNc2ccc(Cl)cc2)C(=O)C1=NNn1c(-c2ccccc2)nc2ccccc2c1=O [QP4, 3-{2-[-1-{[(4-chlorophenyl)amino]methyl}-3-methyl-5-oxo-4,5-dihydro-1H-pyrazol-4-ylidene] hydrazin-1-yl}-2-phenyl-3,4-dihydroquinazolin-4-one]
C. bacterium % of I (Coryne bacterium): 90%

CC(=O)NCN1N=C(C)C(=NNn2c(-c3ccccc3)nc3ccccc3c2=O)C1=O [QP9, N-{[-3-methyl-5-oxo-4-[2-(4-oxo-2-phenyl-3,4-dihydroquinazolin-3-yl)hydrazin-1-ylidene]-4,5-dihydro-1H-pyrazol-1-yl]methyl}acetamide]
B. lentus % of I (Bacillus lentus): 95% | Selective Index (SI) (SI=IC50/MIC) [1]: 18.16

O=C1NN=C(N=Cc2ccc(O)cc2O)C1=NNn1c(-c2ccccc2)nc2ccccc2c1=O [QSP3, 3-{2-[-3-[-[(2,4-dihydroxyphenyl)methylidene]amino]-5-oxo-4,5-dihydro-1H-pyrazol-4-ylidene] hydrazin-1-yl}-2-phenyl-3,4-dihydroquinazolin-4-one]
Selective Index (SI) (SI=IC50/MIC) [1]: 08.35

CC1=NN(CNc2ccc(O)cc2)C(=O)C1=NNn1c(-c2ccccc2)nc2ccccc2c1=O [QP3, 3-{2-[-1-{[(4-hydroxyphenyl)amino]methyl}-3-methyl-5-oxo-4,5-dihydro-1H-pyrazol-4-ylidene] hydrazin-1-yl}-2-phenyl-3,4-dihydroquinazolin-4-one]
Selective Index (SI) (SI=IC50/MIC) [1]: 01.16

CC[C@@H](CO)NCCN[C@@H](CC)CO [Ethambutol, ethambutol]
TB Activity MIC×10^-3 (MTB37RV) [2]: 07.60 ×10^-3 μM/ml

CC1=NN(CNC(=O)c2ccccc2)C(=O)C1=NNn1c(-c2ccccc2)nc2ccccc2c1=O [QP11, N-{[-3-methyl-5-oxo-4-[2-(4-oxo-2-phenyl-3,4-dihydroquinazolin-3-yl)hydrazin-1-ylidene]-4,5-dihydro-1H-pyrazol-1-yl]methyl}benzamide]
B. lentus % of I (Bacillus lentus): 95% | TB Activity MIC×10^-3 (MTB37RV) [2]: 06.49 ×10^-3 μM/ml

O=C1NN=C(N=Cc2ccccc2)C1=NNn1c(-c2ccccc2)nc2ccccc2c1=O [QSP1, 3-{2-[-5-oxo-3-[-(phenylmethylidene)amino]-4,5-dihydro-1H-pyrazol-4-ylidene]hydrazin-1-yl}-2-phenyl-3,4-dihydroquinazolin-4-one]
Selective Index (SI) (SI=IC50/MIC) [1]: 10.92

O=C(O)c1cn(C2CC2)c2cc(N3CCNCC3)c(F)cc2c1=O [CFN, ciprofloxacin]
TB Activity MIC×10^-3 (MTB37RV) [2]: 09.40 ×10^-3 μM/ml

CC1=NN(CNc2ccc(C(=O)O)cc2)C(=O)C1=NNn1c(-c2ccccc2)nc2ccccc2c1=O [QP6, 4-({[-3-methyl-5-oxo-4-[2-(4-oxo-2-phenyl-3,4-dihydroquinazolin-3-yl)hydrazin-1-ylidene]-4,5-dihydro-1H-pyrazol-1-yl]methyl}amino)benzoic acid]
C. bacterium % of I (Coryne bacterium): 90% | antibacterial activity relative to standard drug ciprofloxacin (Escherichia coli): 1.5 times

— publication PMC3831729 (Indian Journal of Pharmaceutical Sciences, 2013)
